From PubChem
OX1R antag-1: antagonists of human orexin 1 receptor; CHO/OX1R cells, Fluo-8 calcium fluorescence, orexin A; inhibition, % at 5 µM; 0.43% of 330,000 active;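 active means inhibition above its plate's threshold, mean inhibition of all tested compounds on the plate plus 3 SD, cut at about 37% in these data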;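 further: 0% = orexin A challenge wells and 100% = SB-334867-A antagonist wells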
GalR3 antagonist: antagonists of human GalR3. O60755. HEK293 GalR3-CNG cAMP membrane potential fluorescence; galR3 body fused to GalR1 C-terminus. inhibition, % at 3 µM. 0.44% of 360,000 active. AID 651719;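 active means inhibition above the screen-wide average plus 3 SD, cut at about 13% in these data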;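 further: forskolin and galanin both at EC90 stimulate the cells; cAMP rise reported by CNG channel membrane potential dye signal; 0% = forskolin plus galanin with DMSO and 100% = forskolin alone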
OX1R antag-2: blocks the human orexin 1 receptor | inhibition, % at 6.6 µM | 1.8% of 330,000 active | OX1R-expressing cells, FRET antagonist read-out | O43613; in the data active means inhibition mostly above about 38%, no sharp cut-off; inactive means mostly below about 40%;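 further: 0% = agonist challenge alone and 100% = reference antagonist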
CHO parental Ca: signal in parental CHO cells, OX1R antagonist counter-screen; parental CHO-K1, ATP-induced calcium, Fluo-8 fluorescence; inhibition, % at 5.6 µM; 0.63% of 330,000 active;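 active means inhibition above that plate's mean sample inhibition plus 3 SD, cut at about 26% in these data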;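 further: 0% = ATP-challenged DMSO wells and 100% = DMSO wells without ATP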
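Test system: parental CHO cells; detection: calcium-sensitive Fluo-8 fluorescence; evaluation: percent inhibition of calcium signal; also added: ATP as calcium-mobilizing challenge; repeats: one well per compound; control set: ATP-challenged DMSO wells low, unchallenged DMSO wells high; compound: single nominal dose of 5.6 µM per compound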
TAAR1 antagonist: human TAAR1 antagonism; Q96RJ0; AID 624466; 1.5% of 360,000 active; CHO RD-HGA16 TAAR1, Fluo-8 calcium fluorescence, antagonist; inhibition, % at 3 µM;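 active means inhibition above a per-plate cutoff, the mean inhibition of test compounds on that plate plus 3 SD, cut at about 49% in these data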;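 further: 0% = DMSO plus EC80 beta-PEA response and 100% = DMSO alone without agonist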
Target sequence (Q96RJ0 whole entry, looked up): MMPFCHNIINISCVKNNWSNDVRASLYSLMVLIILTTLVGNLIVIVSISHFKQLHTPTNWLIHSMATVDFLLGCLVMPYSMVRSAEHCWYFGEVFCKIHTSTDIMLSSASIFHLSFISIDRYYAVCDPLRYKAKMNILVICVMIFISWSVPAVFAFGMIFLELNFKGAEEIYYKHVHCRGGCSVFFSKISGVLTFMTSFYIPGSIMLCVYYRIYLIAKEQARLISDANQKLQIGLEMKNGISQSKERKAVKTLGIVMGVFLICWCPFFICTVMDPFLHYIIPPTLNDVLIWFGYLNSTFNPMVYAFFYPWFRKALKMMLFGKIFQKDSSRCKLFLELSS
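Material: RD-HGA16 CHO cells with stable hTAAR1 and Gα16; Dosing: single nominal final test compound concentration of 3 µM; Schedule: seeding 17-24 h prior, 75-min 37 °C, 30-min RT dye loading; Detection: kinetic Fluo-8 calcium fluorescence measurement; Measure: % inhibition from peak post-agonist over basal fluorescence ratio; Benchmarks: vehicle and agonist controls.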
TAAR1 ag: agonists of human TAAR1 | activation, % at 3 µM | Q96RJ0 | CHO RD-HGA16 TAAR1, Fluo-8 calcium fluorescence; vehicle wells 0%, saturating PEA agonist 100% | 0.99% of 360,000 active;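 active means activation above the mean activation of all test compounds in the run plus 3 SD, cut at about 38% in these data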
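Signal – calcium-sensitive Fluo-8 signal, excitation 470-495, emission 515-575 nm · System – RD-HGA16 (CHO) cells co-expressing Gα16 and hTAAR1 · Incubation – 17-24 h seeding, 75 min 37 °C dye, 30 min RT · Compound dosing – 3 µM single concentration · Repeats – no replicates (n 1)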
GalR3 conf: confirmation of human galanin receptor 3 antagonists; inhibition, % at 3 µM; HEK293 GalR3 CNG cAMP biosensor, membrane potential fluorescence; galR3 fused to GalR1 carboxy tail; challenged with forskolin and galanin at EC90; 59% of 1,600 active; shares compounds with GalR3 antagonist;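 active means inhibition above the primary screen's cutoff, the mean inhibition of all screened compounds plus 3 SD, cut at about 13% in these data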;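 further: 0% = forskolin plus galanin and 100% = forskolin alone with DMSO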
CNG parental: counter-screen for GalR3 antagonists: nonspecific agonists in parental HEK-CNG cells. shares compounds with GalR3 antagonist. HEK293-CNG parental cells, cAMP membrane potential fluorescence; normalised: DMSO wells 0%, forskolin wells 100%. activation, % at 3 µM. 10% of 1,600 active; in the data active means activation above about 1.3%
An asterisk follows results filed as active; / = not tested or not shown. An excerpt weighted towards active compounds, which were near 4.2% of everything screened.

SMILES	OX1R antag-1	GalR3 antagonist	OX1R antag-2	CHO parental Ca	TAAR1 antagonist	TAAR1 ag	GalR3 conf	CNG parental
COc1cccc(CN(C)C(=O)c2ccc(OCC(=O)Nc3cccc(C(F)(F)F)c3)c(OC)c2)c1	52*	90*	38	65*	67*	9	94*	-1
Cc1ccc(Oc2ccc(OCC(=O)Nc3ccncc3)cc2)cc1	50*	105*	14	58*	45	7	109*	-1
CC(Sc1nc(N)c2c3c(sc2n1)CSC(C)(C)C3)C(=O)Nc1ccccc1 (stereo not drawn)	-14	54*	11	-21	-18	3	45*	0
COC(=O)COc1cccc(NC(=O)c2cccc(C)c2)c1	10	20*	24	-11	1	1	57*	0
CC(C)(C)c1ccc(S(=O)(=O)N2CCN(Cc3cc4c(cc3O)OCO4)CC2)cc1	-9	-2	4	-2	14	-1	/	/
Cn1cc(CNCc2ccc(OC(F)(F)F)cc2)c(-c2ccc3c(c2)OCCO3)n1	16	35*	33	40*	-13	9	92*	1.7*
CCN1/C(=C/c2sc(-c3ccccc3C)c[n+]2C)Sc2ccccc21	/	51*	/	/	19	8	72*	2.2*
CCc1nc2c(OCc3ccc(C(=O)OC)cc3)cccn2c1N(C)C(=O)c1ccc(OC)cc1	/	-5	/	/	-15	3	/	/
COc1cc(C(C)=O)ccc1OCc1cc(C(=O)N(C)CCC2CCCCO2)no1 (stereo not drawn)	-36	-5	16	-13	6	0	/	/
COc1ccc(NC(=O)CN2C(=O)COc3ccc(S(=O)(=O)N4CCCCCC4)cc32)cc1	-18	-4	15	-7	-8	7	/	/
NC(=O)c1c(NC(=O)CSc2nnc(-c3ccco3)n2-c2ccccc2)sc2c1CCC2	-36	-2	22	-13	-2	8	/	/
Cc1nn(C)c(C)c1CN(C)S(=O)(=O)c1ccc2ccccc2c1	27	110*	53*	38*	23	7	116*	0
NC(=O)c1nsc(C(=O)N(Cc2ccco2)C(C(=O)NCC2CCCO2)c2ccc(F)cc2)c1N (stereo not drawn)	/	-10	/	/	6	11	/	/
COc1ccc(/C=C2\SC(=O)N(CCNC(=O)CN3C(=O)NC4(CCCC4)C3=O)C2=O)cc1	-14	-4	28	-6	1	0	/	/
COCCN(CCOC)c1ncc(Cl)c(C(=O)c2c(C)cc3ccccn23)n1	-29	-3	10	-24	0	0	/	/
COc1ccc(CN2CCC(C(=O)Nc3ccc(Oc4ccccc4)nc3)CC2)cc1F	-14	62*	30	-17	8	9	101*	0
NC(=O)c1nsc(C(=O)N(Cc2ccccc2F)C(C(=O)NCC2CCCO2)c2ccc(F)cc2)c1N (stereo not drawn)	-11	-5	17	-13	22	9	/	/
COc1ccc(-c2nnn(CC(=O)N(CC(=O)NC3CCCC3)Cc3ccco3)n2)cc1OC	-21	21*	3	-8	0	1	14*	0
Cc1oc2c(C)c3oc(=O)c(CCC(=O)N4C[C@H]5C[C@@H](C4)c4cccc(=O)n4C5)c(C)c3cc2c1C	-15	15*	10	-22	-4	-2	7	0
CCc1ccc(OC)c(S(=O)(=O)Nc2ccc(Cc3ccncc3)cc2)c1	-3	46*	42	48*	7	17	8	0
CC(NC(=O)Nc1nnc(C(F)(F)F)s1)(C(F)(F)F)C(F)(F)F	51*	81*	59*	60*	2	8	88*	0
CCOc1cc(CNCC(C)C)cc(Cl)c1OCc1ccccc1	-18	-7	21	-24	-18	16	/	/
